Assays:
[1] = Cytotoxicity against human GS4.1 cells at 15 uM; type: cell-based
In short: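 Cellular toxicity of drug at a single test concentration of 15 µM in GS4.1 (HCV replicon) cells; reported as % toxicity.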

Hepatitis C virus = test: Antiviral activity against HCV assessed at 15 uM by ELISA; type: functional, Hepacivirus hominis
In short: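 HCV replicon replication in GS4.1 cells, read by ELISA-based replicon assay at a single test concentration of 15 µM of drug; reported as % inhibition.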

dengue virus type 2 = test: Antiviral activity against DENV infected in BHK21 cells assessed as inhibition of virus-induced cytopathic effect at 15 uM; type: functional; conditions: BHK-21
In short: (§1)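 Single test concentration 15 µM of drug in acutely infected BHK cells; inhibition of virus-induced cytopathogenicity read by CPE assay, reported as % inhibition.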

[2] = Cytotoxicity against WNV infected BHK21 cells at 15 uM; type: cell-based, Mesocricetus auratus; conditions: hamster, bhk-21, 15 µM
In short: (§2)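 Cellular toxicity measured at a single test concentration of 15 µM of drug in BHK cells run alongside the flavivirus CPE assays; reported as % toxicity.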

[3] = Cytotoxicity against DENV infected BHK21 cells at 15 uM; type: cell-based, Mesocricetus auratus; conditions: hamster, bhk-21, 15 µM; in short: as §2
West Nile virus = test: Antiviral activity against WNV infected in BHK21 cells assessed as inhibition of virus-induced cytopathic effect at 15 uM; type: functional; conditions: BHK-21; in short: as §1
[4] = Cytotoxicity against YFV infected BHK21 cells at 15 uM; type: cell-based, Mesocricetus auratus; conditions: hamster, bhk-21, 15 µM
Yellow fever virus = test: Antiviral activity against YFV infected in BHK21 cells assessed as inhibition of virus-induced cytopathic effect at 15 uM; type: functional; conditions: BHK-21

Row | Structure (SMILES) | Activity [1] [%] | inhibition at 15 µM (Hepatitis C virus) [%] | inhibition at 15 µM (dengue virus type 2) [%] | Activity [2] [%] | Activity [3] [%] | inhibition at 15 µM (West Nile virus) [%] | Activity [4] [%] | inhibition at 15 µM (Yellow fever virus) [%]
1 | Cc1ccc(C(=O)OC[C@H]2O[C@@H](n3cc(Cn4ccc5c(Cl)ncnc54)nn3)C[C@@H]2OC(=O)c2ccc(C)cc2)cc1 | 20.77 | 49.2 | -1.05 | 0.31 | 0.31 | -2.95 |  | 
2 | Nc1nc(Cl)c2ccn(Cc3cn([C@H]4C[C@H](O)[C@@H](CO)O4)nn3)c2n1 | -3.3 | 2.93 | 2.49 | 1.3 | 1.3 | 5.71 | 8.55 | 13.3
3 | C#CCn1cnc2c(N)ncnc21 | -10.4 | 2.99 | -3.4 | 3.8 | 3.8 | -1.77 | -7.46 | -2.81
4 | O=C(Nc1ncnc2c1ncn2Cc1cn([C@H]2C[C@H](O)[C@@H](CO)O2)nn1)c1ccccc1 | -3.55 | 9.02 | 1.02 | 5.54 | 5.54 | -1.16 | -2.91 | 8.76
5 | O=c1ccn(Cc2cn([C@H]3C[C@H](O)[C@@H](CO)O3)nn2)c(=O)[nH]1 | -5.59 | 0.04 | 0.75 | 9.5 | 9.5 | -2.67 | -4.57 | 4.59
6 | Cc1ccc(C(=O)OC[C@H]2O[C@@H](n3cc(Cn4ccc(=O)[nH]c4=O)nn3)C[C@@H]2OC(=O)c2ccc(C)cc2)cc1 | -4.12 | 11.3 | 0.82 | 3.37 | 3.37 | -2.84 |  | 
7 | Cc1ccc(C(=O)OC[C@H]2O[C@@H](n3cc(Cn4ccc(N)nc4=O)nn3)C[C@@H]2OC(=O)c2ccc(C)cc2)cc1 | -8.12 | 15.6 | -2.26 | 4.08 | 4.08 | -3.67 |  | 
8 | Nc1ccn(Cc2cn([C@H]3C[C@H](O)[C@@H](CO)O3)nn2)c(=O)n1 | -5.59 | 10.1 | 0.95 | 9.41 | 9.41 | 0.24 | -4.62 | 7.89
9 | C#CCn1ccc2c(Cl)ncnc21 | 1.84 | 69.2 | -0.85 | -9.83 | -9.83 | 3.81 | -19.45 | -0.25
10 | Cc1ccc(C(=O)OC[C@H]2O[C@@H](n3cc(Cn4ccc5c(Cl)nc(N)nc54)nn3)C[C@@H]2OC(=O)c2ccc(C)cc2)cc1 | 6.49 | 32.1 | -2.39 | 0.17 | 0.17 | -1.44 |  | 
11 | Nc1ncnc2c1ccn2Cc1cn([C@H]2C[C@H](O)[C@@H](CO)O2)nn1 | -3.79 | -3.8 | 3.43 | 3.14 | 3.14 | 2.42 | 4.48 | 11
12 | Nc1ncnc2c1ncn2Cc1cn([C@H]2C[C@H](O)[C@@H](CO)O2)nn1 | -0.61 | 7.54 | 1.02 | 7.85 | 7.85 | -0.43 | -2.12 | 8.36
13 | OC[C@H]1O[C@@H](n2cc(Cn3cnc4c3ncn3ccnc43)nn2)C[C@@H]1O | -2.24 | 6.07 | 2.23 | -2.95 | -2.95 | -2.44 | -11.67 | 4.39
14 | C#CCn1ccc(=O)[nH]c1=O | -8.85 | 12.1 | -4.6 | 2.76 | 2.76 | -4.57 | 0.08 | -11.3
